Data as given in ChEMBL document CHEMBL1926550, “Synthesis and antibacterial activity of naphthyridone derivatives containing mono/difluoro-methyloxime pyrrolidine scaffolds” (2012).
≈ marks a conversion by molar mass, not a printed value.

Each molecule was assayed on Staphylococcus aureus (assay: Antibacterial activity against methicillin-sensitive Staphylococcus aureus 10-5 after 18 hrs by two fold serial dilution method). Conditions: 10-5, 18 h.
Type: functional
Method in brief: (§1)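 Agar two-fold serial dilution in melted Mueller-Hinton agar, final concentrations 128 down to 0.008 μg/mL. Plates inoculated with 10⁴ cfu and incubated at 35 °C for 18 h. MIC taken as the lowest concentration giving no visible growth on the plate.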

**Q.** How did the MIC turn out when COc1c(N2C[C@@H]3CCCN[C@@H]3C2)c(F)cc2c(=O)c(C(=O)O)cn(C3CC3)c12 [MOXIFLOXACIN] was run?
**A.** 0.03 µg/mL (≈ 0.0747 µM)

Each molecule was assayed on Staphylococcus aureus (assay: Antibacterial activity against methicillin-resistant Staphylococcus aureus 10-1 after 18 hrs by two fold serial dilution method). Conditions: 10-1, 18 h.
Type: functional
Method in brief: (§2)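 Agar two-fold serial dilution in melted Mueller-Hinton agar, 128 to 0.008 μg/mL. Plates inoculated with 10⁴ cfu, incubated 35 °C for 18 h. MIC taken as lowest concentration giving no visible growth on the plate.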

**Q.** Which MIC does the source give for COc1c(N2C[C@@H]3CCCN[C@@H]3C2)c(F)cc2c(=O)c(C(=O)O)cn(C3CC3)c12 [MOXIFLOXACIN] here?
**A.** 8 µg/mL (≈ 19.9 µM)

What follows are molecules tested on Klebsiella pneumoniae (assay: Antibacterial activity against Klebsiella pneumoniae 10-3 after 18 hrs by two fold serial dilution method). Conditions: 10-3, 18 h.
Type: functional
Method in brief: as §1

**Q.** With COc1c(N2C[C@@H]3CCCN[C@@H]3C2)c(F)cc2c(=O)c(C(=O)O)cn(C3CC3)c12 [MOXIFLOXACIN] as the molecule, how does the MIC read?
**A.** 0.5 µg/mL (≈ 1.25 µM)

What follows are molecules tested on Staphylococcus aureus (assay: Antibacterial activity against methicillin-resistant Staphylococcus aureus 10-3 after 18 hrs by two fold serial dilution method). Conditions: 10-3, 18 h.
Type: functional
Method in brief: as §2

**Q.** How did the MIC turn out when COc1c(N2C[C@@H]3CCCN[C@@H]3C2)c(F)cc2c(=O)c(C(=O)O)cn(C3CC3)c12 [MOXIFLOXACIN] was run?
**A.** 8 µg/mL (≈ 19.9 µM)

Each molecule was assayed on Staphylococcus epidermidis (assay: Antibacterial activity against methicillin-sensitive Staphylococcus epidermidis 10-1 after 18 hrs by two fold serial dilution method). Conditions: 10-1, 18 h.
Type: functional
Method in brief: as §1

**Q.** With COc1c(N2C[C@@H]3CCCN[C@@H]3C2)c(F)cc2c(=O)c(C(=O)O)cn(C3CC3)c12 [MOXIFLOXACIN] as the molecule, how does the MIC read?
**A.** 2 µg/mL (≈ 4.98 µM)

Each molecule was assayed on Staphylococcus aureus (assay: Antibacterial activity against methicillin-sensitive Staphylococcus aureus 10-3 after 18 hrs by two fold serial dilution method). Conditions: 10-3, 18 h.
Type: functional
Method in brief: as §1

**Q.** For COc1c(N2C[C@@H]3CCCN[C@@H]3C2)c(F)cc2c(=O)c(C(=O)O)cn(C3CC3)c12 [MOXIFLOXACIN], which MIC is on record?
**A.** 0.008 µg/mL (≈ 0.0199 µM)

What follows are molecules tested on Escherichia coli (assay: Antibacterial activity against Escherichia coli ATCC 25922 after 18 hrs by two fold serial dilution method). Conditions: ATCC 25922, 18 h.
Type: functional
Method in brief: as §1

**Q.** Which MIC does the source give for COc1c(N2C[C@@H]3CCCN[C@@H]3C2)c(F)cc2c(=O)c(C(=O)O)cn(C3CC3)c12 [MOXIFLOXACIN] here?
**A.** 0.008 µg/mL (≈ 0.0199 µM)

The molecules below were run on Pseudomonas aeruginosa (assay: Antibacterial activity against Pseudomonas aeruginosa ATCC 27853 after 18 hrs by two fold serial dilution method). Conditions: ATCC 27853, 18 h.
Type: functional
Method in brief: as §1

**Q.** COc1c(N2C[C@@H]3CCCN[C@@H]3C2)c(F)cc2c(=O)c(C(=O)O)cn(C3CC3)c12 [MOXIFLOXACIN] was tested. Which MIC did it give?
**A.** 1 µg/mL (≈ 2.49 µM)

The molecules below were run on Klebsiella pneumoniae (assay: Antibacterial activity against Klebsiella pneumoniae 10-1 after 18 hrs by two fold serial dilution method). Conditions: 10-1, 18 h.
Type: functional
Method in brief: as §1

**Q.** With COc1c(N2C[C@@H]3CCCN[C@@H]3C2)c(F)cc2c(=O)c(C(=O)O)cn(C3CC3)c12 [MOXIFLOXACIN] as the molecule, how does the MIC read?
**A.** 0.03 µg/mL (≈ 0.0747 µM)

Each molecule was assayed on Klebsiella pneumoniae (assay: Antibacterial activity against Klebsiella pneumoniae 09-2 after 18 hrs by two fold serial dilution method). Conditions: 09-2, 18 h.
Type: functional
Method in brief: as §1

**Q.** For COc1c(N2C[C@@H]3CCCN[C@@H]3C2)c(F)cc2c(=O)c(C(=O)O)cn(C3CC3)c12 [MOXIFLOXACIN], which MIC is on record?
**A.** 16 µg/mL (≈ 39.9 µM)

These molecules were tested on Enterococcus faecalis (assay: Antibacterial activity against Enterococcus faecalis 09-2 after 18 hrs by two fold serial dilution method). Conditions: 09-2, 18 h.
Type: functional
Method in brief: as §1

**Q.** COc1c(N2C[C@@H]3CCCN[C@@H]3C2)c(F)cc2c(=O)c(C(=O)O)cn(C3CC3)c12 [MOXIFLOXACIN] was tested. Which MIC did it give?
**A.** 16 µg/mL (≈ 39.9 µM)

What follows are molecules tested on Staphylococcus aureus (assay: Antibacterial activity against methicillin-sensitive Staphylococcus aureus 10-4 after 18 hrs by two fold serial dilution method). Conditions: 10-4, 18 h.
Type: functional
Method in brief: as §1

**Q.** With COc1c(N2C[C@@H]3CCCN[C@@H]3C2)c(F)cc2c(=O)c(C(=O)O)cn(C3CC3)c12 [MOXIFLOXACIN] as the molecule, how does the MIC read?
**A.** 0.008 µg/mL (≈ 0.0199 µM)

Each molecule was assayed on Enterococcus faecium (assay: Antibacterial activity against Enterococcus faecium 09-3 after 18 hrs by two fold serial dilution method). Conditions: 09-3, 18 h.
Type: functional
Method in brief: as §1

**Q.** Which MIC does the source give for COc1c(N2C[C@@H]3CCCN[C@@H]3C2)c(F)cc2c(=O)c(C(=O)O)cn(C3CC3)c12 [MOXIFLOXACIN] here?
**A.** 2 µg/mL (≈ 4.98 µM)

These molecules were tested on Escherichia coli (assay: Antibacterial activity against Escherichia coli 10-3 after 18 hrs by two fold serial dilution method). Conditions: 10-3, 18 h.
Type: functional
Method in brief: as §1

**Q.** With COc1c(N2C[C@@H]3CCCN[C@@H]3C2)c(F)cc2c(=O)c(C(=O)O)cn(C3CC3)c12 [MOXIFLOXACIN] as the molecule, how does the MIC read?
**A.** 4 µg/mL (≈ 9.96 µM)

What follows are molecules tested on Escherichia coli (assay: Antibacterial activity against Escherichia coli 09-2 after 18 hrs by two fold serial dilution method). Conditions: 09-2, 18 h.
Type: functional
Method in brief: as §1

**Q.** COc1c(N2C[C@@H]3CCCN[C@@H]3C2)c(F)cc2c(=O)c(C(=O)O)cn(C3CC3)c12 [MOXIFLOXACIN] was tested. Which MIC did it give?
**A.** 32 µg/mL (≈ 79.7 µM)

Each molecule was assayed on Staphylococcus epidermidis (assay: Antibacterial activity against methicillin-resistant Staphylococcus epidermidis 10-2 after 18 hrs by two fold serial dilution method). Conditions: 10-2, 18 h.
Type: functional
Method in brief: as §2

**Q.** COc1c(N2C[C@@H]3CCCN[C@@H]3C2)c(F)cc2c(=O)c(C(=O)O)cn(C3CC3)c12 [MOXIFLOXACIN] was tested. Which MIC did it give?
**A.** 1 µg/mL (≈ 2.49 µM)

These molecules were tested on Enterococcus faecalis (assay: Antibacterial activity against Enterococcus faecalis 09-1 after 18 hrs by two fold serial dilution method). Conditions: 09-1, 18 h.
Type: functional
Method in brief: as §1

**Q.** How did the MIC turn out when COc1c(N2C[C@@H]3CCCN[C@@H]3C2)c(F)cc2c(=O)c(C(=O)O)cn(C3CC3)c12 [MOXIFLOXACIN] was run?
**A.** 8 µg/mL (≈ 19.9 µM)

What follows are molecules tested on Escherichia coli (assay: Antibacterial activity against Escherichia coli 10-2 after 18 hrs by two fold serial dilution method). Conditions: 10-2, 18 h.
Type: functional
Method in brief: as §1

**Q.** COc1c(N2C[C@@H]3CCCN[C@@H]3C2)c(F)cc2c(=O)c(C(=O)O)cn(C3CC3)c12 [MOXIFLOXACIN] was tested. Which MIC did it give?
**A.** 0.5 µg/mL (≈ 1.25 µM)
